Results as given in ChEMBL document CHEMBL1124083, “Synthesis and biological properties of actinomycin D chromophoric analogues substituted at carbon 7 with aziridine and cyclopropyl functions” (J Med Chem, 1988).
Values after ≈ are worked out from the molar mass of the structure shown. *1 amine or outer side, *2 acyl side, *3 side chain or, on linkers, in order; H or OH if unused. Where a SMILES comes first, the peptide text is derived from it. Bridges are numbered along the chain shown (N, C = ends). Roman numbers before positions name the chains, in order. [ ]: non-standard residue; d: D form. Actinocin(9to1) = Cc1c2oc3c(C)ccc(C(=O)[*:1])c3nc-2c(C(=O)[*:2])c(N)c1=O; NMeV = CN[C@H](C(=O)O)C(C)C; Sar = CNCC(=O)O

Tests used:
B16 = assay: In vitro antitumor activity against murine melanoma cells (B16 melanoma cells); type: functional; settings: Mus musculus, read-out: ID50 (the source's name)
Outline: (§1)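 Cells grown in suspension culture and exposed to compound for 48 h. Compounds dissolved in Me₂SO-saline, with less than 1% Me₂SO in the final growth medium. ID50 is the concentration in ng/mL giving 50% growth inhibition. Values are the mean of three experiments; SD ranged from 8% to 10% of the mean.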

[1] = The delta Tm value is a measure of a stabilization of the DNA helical structure as consequence of compound binding; type: ADME
Outline: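 Calf-thymus DNA at 5.0 × 10⁻⁵ M with drug at 2.5 × 10⁻⁵ M in 0.01 M phosphate buffer (pH 7) containing 10⁻⁵ M EDTA. Thermal denaturation curves were recorded. ΔTm is the Tm of the DNA–drug complex minus the Tm of DNA alone.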

CCRF-CEM = assay: In vitro antitumor activity against human leukemic lymphoblastic cells (CCRF-CEM); type: functional; settings: read-out: ID50 (the source's name); outline: as §1

| Compound | IC50 (B16) [µg/mL] | Delta Tm [1] [C] | IC50 (CCRF-CEM) [µg/mL] |
| --- | --- | --- | --- |
| Cc1c2oc3c(C)c(OCC4CN4)cc(C(=O)N[C@@H]4C(=O)N[C@H](C(C)C)C(=O)N5CCC[C@H]5C(=O)N(C)CC(=O)N(C)[C@@H](C(C)C)C(=O)O[C@@H]4C)c3nc-2c(C(=O)N[C@@H]2C(=O)N[C@H](C(C)C)C(=O)N3CCC[C@H]3C(=O)N(C)CC(=O)N(C)[C@@H](C(C)C)C(=O)O[C@@H]2C)c(N)c1=O (some centres not stated) | 0.11 (≈ 0.0829 µM) | 2.8 | 0.076 (≈ 0.0573 µM) |
| Cc1c2oc3c(C)c(OCC4CC4)cc(C(=O)N[C@@H]4C(=O)N[C@H](C(C)C)C(=O)N5CCC[C@H]5C(=O)N(C)CC(=O)N(C)[C@@H](C(C)C)C(=O)O[C@@H]4C)c3nc-2c(C(=O)N[C@@H]2C(=O)N[C@H](C(C)C)C(=O)N3CCC[C@H]3C(=O)N(C)CC(=O)N(C)[C@@H](C(C)C)C(=O)O[C@@H]2C)c(N)c1=O | 0.038 (≈ 0.0287 µM) | -0.6 | 0.055 (≈ 0.0415 µM) |
| Cc1c2oc3c(C)c(OCC(C)N)cc(C(=O)N[C@@H]4C(=O)N[C@H](C(C)C)C(=O)N5CCC[C@H]5C(=O)N(C)CC(=O)N(C)[C@@H](C(C)C)C(=O)O[C@@H]4C)c3nc-2c(C(=O)N[C@@H]2C(=O)N[C@H](C(C)C)C(=O)N3CCC[C@H]3C(=O)N(C)CC(=O)N(C)[C@@H](C(C)C)C(=O)O[C@@H]2C)c(N)c1=O (some centres not stated) | 0.055 (≈ 0.0414 µM) | 4.8 | 0.06 (≈ 0.0452 µM) |
| Cc1c2oc3c(C)c(OCCNCCO)cc(C(=O)N[C@@H]4C(=O)N[C@H](C(C)C)C(=O)N5CCC[C@H]5C(=O)N(C)CC(=O)N(C)[C@@H](C(C)C)C(=O)O[C@@H]4C)c3nc-2c(C(=O)N[C@@H]2C(=O)N[C@H](C(C)C)C(=O)N3CCC[C@H]3C(=O)N(C)CC(=O)N(C)[C@@H](C(C)C)C(=O)O[C@@H]2C)c(N)c1=O | – | 1.9 | 0.5 (≈ 0.368 µM) |
| Cc1c2oc3c(C)c(OCCN4CC4)cc(C(=O)N[C@@H]4C(=O)N[C@H](C(C)C)C(=O)N5CCC[C@H]5C(=O)N(C)CC(=O)N(C)[C@@H](C(C)C)C(=O)O[C@@H]4C)c3nc-2c(C(=O)N[C@@H]2C(=O)N[C@H](C(C)C)C(=O)N3CCC[C@H]3C(=O)N(C)CC(=O)N(C)[C@@H](C(C)C)C(=O)O[C@@H]2C)c(N)c1=O | 0.14 (≈ 0.104 µM) | 1.8 | 0.3 (≈ 0.224 µM) |
| Cc1c2oc3c(C)ccc(C(=O)N[C@@H]4C(=O)N[C@H](C(C)C)C(=O)N5CCC[C@H]5C(=O)N(C)CC(=O)N(C)[C@@H](C(C)C)C(=O)O[C@@H]4C)c3nc-2c(C(=O)N[C@@H]2C(=O)N[C@H](C(C)C)C(=O)N3CCC[C@H]3C(=O)N(C)CC(=O)N(C)[C@@H](C(C)C)C(=O)O[C@@H]2C)c(N)c1=O [DACTINOMYCIN] (I: T[dV]P[Sar][NMeV] / II: T[dV]P[Sar][NMeV]; ester I:1-I:C, II:1-II:C; linker I:N-II:N via Actinocin(9to1)) | 0.0033 (≈ 0.00263 µM) | 8 | 0.013 (≈ 0.0104 µM) |
